One test has as its system Staphylococcus aureus. In words: Antibacterial activity against Staphylococcus aureus subsp. aureus str. Newman assessed as reduction in bacterial growth incubated for 24 hrs. Type of test: functional. The method, boiled down:
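Overnight culture diluted 1:1000 in TSB, grown to A600 0.6-0.8, then diluted 1:400 in TSB. Aliquots incubated with the compound at a range of concentrations. A600 read every 1 hr for 24 hr to build growth curves. Technical triplicates per point; three independent experiments.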

Test [1] has as its target T1, Sortase A (Staphylococcus aureus, UniProt Q9S446, DELTAN24). Description: Inhibition of Staphylococcus aureus SrtA delta N24 mutant expressed in Escherichia coli BL21 (DE3) using Abz-LPATG-Dnp substrate incubated for 20 mins by FRET-based assay. The method, boiled down: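 His-tagged SrtAΔN24 (1 µM) was preincubated 20 min at rt with compound (0.2–100 µM) in 50 mM Tris-HCl pH 7.5, 150 mM NaCl, 5 mM CaCl2. Abz-LPATG-Dnp was added at 10 µM and fluorescence (ex 309 / em 420 nm) was read each minute for 20 min. IC50 came from a sigmoidal fit. Technical triplicates, three independent experiments.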

Test [2] concerns the target T1, Sortase A. In words: Inhibition of Staphylococcus aureus SrtA delta N24 mutant expressed in Escherichia coli BL21 (DE3) assessed as reduction in IsdA (64 to 323 residues) transpeptidation incubated for 20 mins by SDS-PAGE analysis. The procedure, abridged:
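His-tagged SrtAΔN24 (100 µg) was preincubated 20 min at rt with compound (1–25 µM) in 50 mM Tris-HCl pH 7.5, 150 mM NaCl, 5 mM CaCl2. IsdA64-323 (150 µg) and 3 mM Gly3 were then added for 1.5 hr at 37 °C. […] Three independent experiments.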

Test [3] has as its system Sortase A (Staphylococcus aureus), Q9S446 [UNDEFINED MUTATION]. In words: Inhibition of SrtA delta N24 mutant in Staphylococcus aureus subsp. aureus str. Newman reduction in abundance of anchored SpA at 100 uM by FITC-labeled human IgG fluorescence based assay. The procedure, abridged: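 Newman wild type and ΔsrtA were diluted 1:1000 in TSB and grown at 37 °C with inhibitor until A600 reached 1.0. Cells were PBS-washed, labelled with FITC-human IgG for 30 min at rt, and washed again before fluorescence was read. Triplicate wells, three independent experiments, unpaired two-tailed t-test.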

The source of these data is ChEMBL document CHEMBL4619779, “Tideglusib and Its Analogues As Inhibitors of Staphylococcus aureus SrtA” (J Med Chem, 2020).

pIC50: −log10 of the molar value. ≈ marks a conversion by molar mass, not a printed value. Calls of active or inactive are those of the source. No cut-off for these calls is given here. Bounds are passed on as bounds.

For `O=c1sn(Cc2ccccc2)c(=O)n1Cc1ccccc1Cl`, in the test with Staphylococcus aureus, the MIC worked out at 12.5 µg/mL (≈ 37.6 µM). Moreover, the pIC50 at Sortase A [1] was 5.47; at Sortase A [2] it was 4.55.

With `CCCCn1c(=O)sn(-c2cccc3ccccc23)c1=O`, the MIC in the test with Staphylococcus aureus is 100 µg/mL (≈ 333 µM). The figures for the pIC50 on Sortase A [1] and on Sortase A [2] were 6.05 and 4.90, respectively.

As to `O=c1sn(CCc2ccccc2)c(=O)n1Cc1ccccc1`, in the test with Staphylococcus aureus, the MIC was 12.5 µg/mL (≈ 40 µM). Further, the values for the pIC50 at Sortase A [1] and at Sortase A [2] were 5.00 and 4.37, respectively.

`O=c1sn(Cc2ccccc2)c(=O)n1-c1cccc(F)c1`: the MIC in the test on Staphylococcus aureus turned out to be 12.5 µg/mL (≈ 41.3 µM). Also, the values for the pIC50 against Sortase A [1] and at Sortase A [2] were less than 4.00 and less than 4.30, respectively.

In the case of `Cc1ccc(Cn2c(=O)sn(Cc3ccccc3)c2=O)cc1`, the MIC with Staphylococcus aureus was 12.5 µg/mL (≈ 40 µM). For the same compound, the pIC50 is 5.29 against Sortase A [1] and 4.45 on Sortase A [2].

For `O=c1sn(Cc2ccccc2)c(=O)n1Cc1ccc(Cl)c(Cl)c1`, the MIC in the test on Staphylococcus aureus amounted to 12.5 µg/mL (≈ 34 µM). For the same compound, the pIC50 against Sortase A [1] was 5.54; on Sortase A [2] it was 4.71.

With `CCCCn1c(=O)sn(Cc2ccccc2)c1=O`, the MIC in the test with Staphylococcus aureus is 6.2 µg/mL (≈ 23.5 µM). For the same compound, the pIC50 against Sortase A [1] is 5.08; on Sortase A [2], 4.67.

For `O=c1sn(C2CCCC2)c(=O)n1C1CCCCC1`, the MIC in the test with Staphylococcus aureus worked out at 6.2 µg/mL (≈ 23.1 µM). The pIC50 against Sortase A [1] is 4.99; at Sortase A [2], less than 4.30.

Consider `CCn1c(=O)sn(-c2c(C)noc2C)c1=O`, for which the minimal inhibitory concentration (MIC) in the test with Staphylococcus aureus is greater than 100 µg/mL. Besides, the pIC50 against Sortase A [1] is 5.82; on Sortase A [2], 5.20.

For the compound `O=c1sn(-c2cccc3ccccc23)c(=O)n1Cc1ccc(O)cc1`, the MIC with Staphylococcus aureus is 100 µg/mL (≈ 285 µM). Besides, the pIC50 is 5.59 at Sortase A [1] and 5.33 at Sortase A [2].

Take `O=c1sn(-c2cccc3c2CCCC3)c(=O)n1Cc1ccccc1`: the MIC in the test on Staphylococcus aureus is 50 µg/mL (≈ 148 µM). Further, the pIC50 at Sortase A [1] is 5.22; at Sortase A [2], 4.50.

With `Cn1c(=O)sn(-c2cccc3ccccc23)c1=O`, the MIC in the test with Staphylococcus aureus is 100 µg/mL (≈ 387 µM). Moreover, the results for the pIC50 on Sortase A [1] and at Sortase A [2] were 6.10 and 5.10, respectively.

On to `CCn1c(=O)sn(-c2cccc3ccccc23)c1=O`, for which, in the test on Staphylococcus aureus, the MIC was greater than 100 µg/mL. In addition, the pIC50 against Sortase A [1] was 6.15; on Sortase A [2] it was 5.09.

In the case of `O=c1sn(-c2cccc3ccccc23)c(=O)n1Cc1cccc(O)c1`, the MIC in the test with Staphylococcus aureus was greater than 100 µg/mL. Moreover, the pIC50 at Sortase A [1] was 5.80; on Sortase A [2] it was 5.04.

In the case of `CCn1sc(=O)n(Cc2ccc(C)cc2)c1=O`, the MIC in the test on Staphylococcus aureus was 6.2 µg/mL (≈ 24.8 µM). Besides, the values for the pIC50 against Sortase A [1] and on Sortase A [2] were 4.78 and less than 4.30, respectively.

Turning to `Cc1noc(C)c1-n1sc(=O)n(Cc2ccc(Cl)c(Cl)c2)c1=O`, the MIC in the test on Staphylococcus aureus is greater than 100 µg/mL. Further, the pIC50 against Sortase A [1] was 6.05; at Sortase A [2], 5.47.

As to `O=c1sn(-c2cccc3ccccc23)c(=O)n1Cc1ccc(F)cc1`, the MIC with Staphylococcus aureus worked out at 100 µg/mL (≈ 284 µM). Also, the pIC50 was 5.39 against Sortase A [1] and 5.23 at Sortase A [2].

Turning to `CC(C)n1c(=O)sn(Cc2ccccc2)c1=O`, in the test on Staphylococcus aureus, the MIC is 6.2 µg/mL (≈ 24.8 µM). Also, the negative-log IC50 (pIC50) is less than 4.00 against Sortase A [1] and less than 4.30 on Sortase A [2].

In the case of `O=c1sn(-c2cccc3c2OCO3)c(=O)n1Cc1ccccc1`, the MIC in the test with Staphylococcus aureus was greater than 100 µg/mL. The pIC50 against Sortase A [1] was 5.47; on Sortase A [2] it was 5.33.

`Cc1ccc(Cn2c(=O)sn(-c3cccc4ccccc34)c2=O)cc1`: in the test with Staphylococcus aureus, the MIC came to 100 µg/mL (≈ 287 µM). The results for the pIC50 against Sortase A [1] and at Sortase A [2] were 5.92 and 4.90, respectively.

As to `CCCCn1c(=O)sn(-c2c(C)noc2C)c1=O`, the MIC in the test with Staphylococcus aureus is greater than 100 µg/mL. Further, the pIC50 was 5.96 on Sortase A [1] and 5.39 at Sortase A [2].

Regarding `O=c1sn(Cc2ccccc2)c(=O)n1Cc1ccccc1`, in the test on Staphylococcus aureus, the MIC came to 12.5 µg/mL (≈ 41.9 µM). In addition, the pIC50 on Sortase A [1] is 5.15; on Sortase A [2] it was 4.89.

Turning to `O=c1sn(-c2cccc3ccccc23)c(=O)n1CCc1ccccc1`, the MIC in the test on Staphylococcus aureus was greater than 100 µg/mL. In addition, the pIC50 against Sortase A [1] was 6.22; at Sortase A [2], 4.56.

`Cc1noc(C)c1-n1sc(=O)n(Cc2ccccc2Cl)c1=O`: the MIC in the test on Staphylococcus aureus is greater than 100 µg/mL. Moreover, the values for the pIC50 on Sortase A [1] and at Sortase A [2] were 6.22 and 5.43, respectively.

Turning to `Cc1ccc(Cn2c(=O)sn(-c3c(C)noc3C)c2=O)cc1`, the MIC with Staphylococcus aureus was greater than 100 µg/mL. In addition, the figures for the pIC50 against Sortase A [1] and on Sortase A [2] were 5.96 and 5.33, respectively.

With `CCn1sc(=O)n(CCc2ccccc2)c1=O`, the minimum inhibitory concentration (MIC) in the test with Staphylococcus aureus was determined as 6.2 µg/mL (≈ 24.8 µM). Moreover, the negative logarithm of the IC50 (pIC50) is 4.79 against Sortase A [1] and less than 4.30 on Sortase A [2].

For `O=c1sn(-c2cccc3ccccc23)c(=O)n1Cc1ccc(Cl)c(Cl)c1`, the MIC with Staphylococcus aureus was 50 µg/mL (≈ 124 µM). Also, the values for the pIC50 against Sortase A [1] and at Sortase A [2] were 6.05 and 4.84, respectively.

Regarding `O=c1sn(-c2cccc3ccccc23)c(=O)n1Cc1ccccc1O`, the minimal inhibitory concentration (MIC) with Staphylococcus aureus is greater than 100 µg/mL. Moreover, the pIC50 against Sortase A [1] was 5.89; at Sortase A [2] it was 4.49.

As to `CC(C)n1c(=O)sn(CCc2ccccc2)c1=O`, the MIC in the test with Staphylococcus aureus came out at 25 µg/mL (≈ 94.6 µM). Also, the pIC50 against Sortase A [1] is less than 4.00; on Sortase A [2] it was less than 4.30.

As for `Cc1noc(C)c1-n1sc(=O)n(C(C)C)c1=O`, the MIC with Staphylococcus aureus is greater than 100 µg/mL. Besides, the results for the pIC50 at Sortase A [1] and on Sortase A [2] were 4.90 and less than 4.30, respectively.

For `O=c1sn(Cc2ccccc2)c(=O)n1CCCl`, in the test on Staphylococcus aureus, the MIC is 25 µg/mL (≈ 92.3 µM). In addition, the pIC50 at Sortase A [1] was 5.70; on Sortase A [2], 4.78.

For the compound `Cn1c(=O)sn(Cc2ccccc2)c1=O`, the MIC in the test on Staphylococcus aureus came to 12.5 µg/mL (≈ 56.2 µM). Also, the pIC50 on Sortase A [1] is 5.46; at Sortase A [2], 4.63.

Take `O=c1sn(-c2cccc3c2CCC3)c(=O)n1Cc1ccccc1`: the MIC in the test with Staphylococcus aureus is greater than 100 µg/mL. The values for the pIC50 on Sortase A [1] and on Sortase A [2] were 5.36 and 4.34, respectively.

Consider `O=c1sn(-c2cccc3ccccc23)c(=O)n1Cc1ccc(Cl)cc1`, for which the MIC in the test with Staphylococcus aureus stood at 100 µg/mL (≈ 271 µM). Also, the pIC50 is 6.15 against Sortase A [1] and 4.64 at Sortase A [2].

Regarding `Cc1noc(C)c1-n1sc(=O)n(Cc2ccc(Cl)cc2)c1=O`, the MIC in the test with Staphylococcus aureus is greater than 100 µg/mL. The pIC50 against Sortase A [1] was 6.00; at Sortase A [2], 5.39.

With `O=c1sn(CCc2ccccc2)c(=O)n1C1CCCCC1`, the MIC in the test with Staphylococcus aureus came to 12.5 µg/mL (≈ 41.1 µM). The pIC50 is less than 4.00 on Sortase A [1] and less than 4.30 on Sortase A [2].

For the compound `CCCCn1sc(=O)n(CCCC)c1=O`, in the test on Staphylococcus aureus, the MIC came to 3.1 µg/mL (≈ 13.5 µM). Further, the pIC50 was 4.36 against Sortase A [1] and less than 4.30 at Sortase A [2].

`COc1ccc(Cn2c(=O)sn(-c3c(C)noc3C)c2=O)cc1`: in the test on Staphylococcus aureus, the MIC is greater than 100 µg/mL. Moreover, the pIC50 is 5.92 against Sortase A [1] and 5.30 at Sortase A [2].

In the case of `CCn1sc(=O)n(Cc2ccc(Cl)cc2)c1=O`, in the test on Staphylococcus aureus, the MIC is 6.2 µg/mL (≈ 22.9 µM). For the same compound, the pIC50 on Sortase A [1] is 5.06; at Sortase A [2] it was less than 4.30.

As to `CCCNC1=C(c2ccccc2)C(=O)C2C(/C=C/S(=O)(=O)c3ccccc3)=CC=CC2C1=O` (stereo not drawn), the inhibition result in test [3] was “inactive”.
